Screening data from PubChem BioAssay.
In the library only some 2.4% were active in any assay of this set; here they are far more common.
Ecoli rRNA inh: inhibits bacterial ribosomal RNA function over humanized ribosomes; 350,000 tested, 1.6% active; GFP signal change (wild-type ribosome), % (no concentration beside the values); E. coli WT GFP vs humanized-ribosome RFP mutants, fluorescence, 24 h; stronger effect = lower value; DMSO median 0, no signal -100;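 active = significant combined selectivity score with lowered wild-type GFP, culture density cut under 30%, mutant RFP and density less affected; inactive = any of these conditions unmet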
S100A4 MyoIIA: blocks human S100A4 binding to myosin IIA peptide. 360,000 tested, 0.14% active. AID 652163. inhibition, % at 10.7 µM. S100A4/TAMRA-MyoIIA peptide fluorescence polarization. P26447;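 active = mean inhibition of at least 70% across replicates, with every replicate also reaching that level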
Target sequence (P26447 whole entry, looked up): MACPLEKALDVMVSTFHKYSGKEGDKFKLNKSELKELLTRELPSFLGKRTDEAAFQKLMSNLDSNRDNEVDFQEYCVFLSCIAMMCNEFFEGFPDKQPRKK
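Material: S100A4 monomer protein / Buffer or medium: 50 mM HEPES pH 7.2, 10 mM CaCl2, 100 mM KCl / Times: 5 min incubation before reading / Benchmarks: neutral control DMSO, positive control TFP / Reagent: labelled myosin peptide probe, 5 nM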
CASP6 VEID inh: caspase-6 (human) enzyme inhibition | P55212 | 350,000 tested, 0.53% active | purified caspase-6, Z-VEID-R110 cleavage fluorescence | inhibition, % at 12.5 µM;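 active = mean inhibition across replicates at least about 35%, with every replicate also reaching that limit, limit read from the data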;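 also: 0% = median of neutral control wells and 100% = no fluorescence left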
Target sequence (P55212 24-179 limits assumed): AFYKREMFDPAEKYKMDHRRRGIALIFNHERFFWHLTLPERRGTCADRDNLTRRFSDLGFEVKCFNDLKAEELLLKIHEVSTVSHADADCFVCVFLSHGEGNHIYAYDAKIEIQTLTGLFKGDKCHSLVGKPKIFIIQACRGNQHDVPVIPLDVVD
Target sequence (P55212 194-293 limits assumed): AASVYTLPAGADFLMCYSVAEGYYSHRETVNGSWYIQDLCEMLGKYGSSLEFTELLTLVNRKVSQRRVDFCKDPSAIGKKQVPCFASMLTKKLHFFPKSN
PGC1a acetyl inh: PGC1a acetylation modulation, inhibitor mode | U2OS PGC1a acetylation, AlphaScreen anti-acetyl-lysine; with virally co-expressed GCN5 acetyltransferase | inhibition, % at 15.6 µM | 350,000 tested, 0.17% active | AID 651687;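 active = every replicate shows inhibition of at least 40%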;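 also: 0% = neutral control wells and 100% = positive control wells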
ARNT TACC3 PPI: disruptors of human ARNT/TACC3 interaction; AlphaScreen His-ARNT PAS-B/GST-TACC3 binding, luminescence; TACC3 fragment carries E629A point mutation; inhibition, % at 9.99 µM; 390,000 tested, 0.66% active; Q9Y6A5;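 active = mean inhibition of replicates at least 50% and at least half of replicates each reaching 50%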;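 also: 0% = complete ARNT plus TACC3 wells and 100% = ARNT alone without TACC3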
ERAP1 HTS inh: ERAP1 (human) enzyme inhibition; 340,000 tested, 0.15% active; recombinant ERAP1, Leu-AMC fluorescence, 60 min; Q9NZ08; AID 652197; inhibition, % at 10.7 µM;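 active = mean replicate inhibition of at least 30%, or all replicates individually reaching that 30% level; inactive = mean below 30% and not every replicate reaching it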;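 also: 0% = neutral control wells and 100% = L-leucinethiol positive control wells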
* marks the source's active call; other numbers are inactive results; . = no result given.

SMILES	Ecoli rRNA inh	S100A4 MyoIIA	CASP6 VEID inh	PGC1a acetyl inh	ARNT TACC3 PPI	ERAP1 HTS inh
CC(/C=C/c1ccco1)=N\NC(=O)c1cc(Cl)ccc1O	.	4	52*	.	6	-1
Cc1[nH]n(-c2ccccc2)c(=O)c1N=Nc1cccc(C(=O)O)c1	-27*	3	0	14	1	-4
CC1CCN(S(=O)(=O)c2ccc(Oc3ccc([N+](=O)[O-])cc3)cc2)CC1	.	.	.	54*	0	.
COc1ccc(NC(=O)/C(C#N)=C\c2ccc(Br)o2)cc1	18	0	45*	.	0	6
O=C(CN1c2ccccc2Sc2ccccc21)N/N=C/c1ccc([N+](=O)[O-])cc1	-24*	-2	1	-2	-7	.
Cc1noc(C)c1NC(=O)Nc1ccc2c(c1)C(=O)N([C@H](C)CO)C[C@H](C)[C@H](CN(C)C(=O)C1CCCCC1)OCCCC[C@H](C)O2	0	-10	2	-2	-9	-1
CN(C)CC(=O)N1CC2(C1)[C@@H](c1ccccc1)[C@@H](CO)N2S(C)(=O)=O	2	91*	1	-7	.	0
O=C(Nc1ccc(Cl)c(Cl)c1)Nc1nccs1	-26*	7	-1	-1	-1	.
CCC(=O)N1[C@H](CO)[C@H](c2ccc(-c3cccc(F)c3)cc2)[C@@H]1CN(C)C(C)=O	-1	-1	-2	-11	-6	-3
COc1cccc(CNC(=O)C[C@H]2C=C[C@H](NC(=O)C3CCOCC3)[C@@H](CO)O2)c1	4	11	-1	13	-5	-1
C[C@H]1CN([C@@H](C)CO)C(=O)c2cc(C#CCN(C)C)cnc2O[C@H]1CN(C)C(=O)c1ccc2c(c1)OCO2	4	-4	57*	3	-5	-1
COc1ccc(CCCC(=O)N/N=C\c2cccs2)cc1	-23*	-4	-2	12	5	1
COc1ccc(-c2ccc([C@@H]3[C@@H](C#N)N(C(=O)NC4CCCC4)[C@H]3CO)cc2)cc1	-4	0	1	-7	5	6
Oc1[nH]c2ccc(Br)cc2c1N=NC(=S)NCC1CCCO1 (stereo not drawn)	-32*	1	6	6	17	1
COc1ccc([C@@H]2CC=C(C(=O)O)[C@H](c3ccc(F)cc3)N2S(=O)(=O)c2ccc(Cl)cc2)cc1	-18*	2	2	0	1	-1
O=[N+]([O-])c1cnccc1Nc1cccc(F)c1	.	.	.	.	-6	.
O/N=C1\CCC\C1=C/c1ccco1	.	.	.	7	0	.
CCCNC(=O)N1CC2(C1)CN(Cc1ccccn1)[C@H](CO)c1c2c2ccc(OC)cc2n1C	1	-9	-2	6	.	6
CO[C@@H]1CN(C)C(=O)c2ccc(NC(C)=O)cc2OC[C@@H](C)N(C(=O)c2ccncc2)C[C@H]1C	1	2	.	5	0	0
Fc1ccccc1CSc1ccc(-c2ccco2)nn1	2	-14	8	-9	-1	-4
CCOC(=O)C1=CNS(=O)(=O)NC1CCc1ccccc1 (stereo not drawn)	-22*	-1	-2	.	35	1
COc1cccc(C(=O)Oc2cc3c4c(c2)C(C)=CC(C)(C)N4C(=O)C3=O)c1	-20*	13	2	11	8	-1
C[C@H]1CN([C@@H](C)CO)C(=O)Cc2cc(NS(=O)(=O)c3ccc(F)cc3)ccc2O[C@@H]1CN(C)Cc1ccc(Oc2ccccc2)cc1	0	13	0	-2	5	-2
CCOC(=O)c1sc(=S)n(C)c1NC(=O)c1cccc(Br)c1	-49*	-3	0	3	.	-2
S=C(Nc1ccc2nc(-c3ccccn3)c(-c3ccccn3)nc2c1)N1CCCCCC1	-3	17	8	-1	8	1
SMILES	Ecoli rRNA inh	S100A4 MyoIIA	CASP6 VEID inh	PGC1a acetyl inh	ARNT TACC3 PPI	ERAP1 HTS inh
Cc1noc(C)c1NC(=O)Nc1ccc2c(c1)C(=O)N([C@H](C)CO)C[C@@H](C)[C@@H](CN(C)Cc1ccc(Cl)c(Cl)c1)O2	-2	13	1	-3	4	2
Cc1sc2ncnc(Sc3ccccc3C(=O)O)c2c1C	-24*	-9	0	-3	4	-1
CC(C)(C)c1cc(N2CCOCC2)n2ncc(-c3ccccc3)c2n1	12	-3	0	-4	-5	32*
COc1ccc(NC(=O)C2CC3C=CC2C3)c([N+](=O)[O-])c1 (stereo not drawn)	-22*	-4	1	.	11	2
C[C@@]12C(=O)OC(=O)[C@]1(C)C1CCC2O1	.	-3	-9	47*	-4	1
Cn1cnc(S(=O)(=O)N2C[C@@H](O)COC[C@@H]3O[C@H](CC(=O)NCc4cc(F)cc(F)c4)CC[C@H]32)c1	2	9	0	-2	1	0
O=C(Nc1ccc(F)cc1)c1ccccc1NC(=O)C1CC=CCC1C(=O)O (stereo not drawn)	-4	-4	37*	.	-3	-7
O=[N+]([O-])c1cc(CN2CCCC2)c2cccnc2c1O	.	.	.	.	77*	.
Oc1cccc2c(NC(=S)Nc3ccc(OC(F)F)cc3)cccc12	-54	-27	81*	.	.	3
Nc1nc(CN2CCCCCC2)nc(Nc2ccc(F)cc2)n1	.	.	.	-19	48*	.
O=C(C[C@@H]1C[C@H]2c3cc(NC(=O)Nc4ccc(C(F)(F)F)cc4)ccc3O[C@H]2[C@@H](CO)O1)NCc1ccc(Cl)cc1	-1	15	0	4	-5	0
Cc1noc(C)c1NC(=O)Nc1ccc2c(c1)CC(=O)N([C@H](C)CO)C[C@@H](C)[C@@H](CN(C)C(=O)Nc1ccccc1)O2	5	3	-4	2	-2	5
C[C@H](NC(=O)C[C@@H]1C[C@H]2c3cc(N(C)C)ccc3O[C@H]2[C@@H](CO)O1)c1ccccc1	1	-2	1	-2	16	1
c1ccc(-c2nc(N3CCOCC3)c3ccccc3n2)nc1	.	.	.	11	.	.
O=C(CSc1nc2ccccc2s1)NCc1cc([N+](=O)[O-])ccc1O	-31*	1	3	-3	9	1
C[C@@H]1CCCCO[C@H](CN(C)S(=O)(=O)c2ccc(Cl)cc2)[C@H](C)CN([C@H](C)CO)C(=O)c2cc(NC(=O)c3ccncc3)ccc2O1	-2	-3	1	-14	2	4
O=C(N/N=C/c1ccccc1C(=O)O)C(=O)N1CCCCC1	1	0	-1	16	2	-7
O=C(Nc1nccs1)[C@H]1[C@H](CO)[C@H]2Cn3c(ccc(-c4cccnc4)c3=O)[C@H]2N1CC1CCCC1	-4	3	5	.	-7	1
CN(C)/C=C1\C=C2C(=O)c3ccccc3N2C1=O	10	76*	-1	6	-14	.
COC(=O)CC1COc2ccccc2N1C(=O)c1ccc(Cl)cc1 (stereo not drawn)	.	.	.	0	-8	.
Cc1cc(Sc2nnc(/N=C/N(C)C)s2)c2ccccc2n1	-20*	-1	-2	6	-3	4
CC(C)NC(=O)Nc1cccc2c1O[C@@H](CN(C)CC1CCCCC1)[C@H](C)CN([C@@H](C)CO)C2=O	-11	2	1	-6	.	0
